Holding throughout (assay type): functional
The subject of assay [1] is Staphylococcus aureus. Nature of the assay: In vitro antibacterial activity against gram-positive Staphylococcus aureus NCTC 10649M. The essentials:
(§1)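 Agar dilution MIC determination following the National Committee for Clinical Laboratory Standards recommendations.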

Assay [2] deals with Pseudomonas aeruginosa. As to the kind of experiment: In vitro antibacterial activity against gram negative P. aeruginosa DPHP 5263. The essentials: as §1
Assay [3] concerns Pseudomonas aeruginosa. As to the kind of experiment: In vitro antibacterial activity against Gram-negative Pseudomonas aeruginosa 5007. Particulars: Pseudomonas aeruginosa; read-out: MIC. The procedure, abridged: as §1
The next assay concerns Streptococcus pyogenes. Nature of the assay: In vitro antibacterial activity against gram positive Streptococcus pyogenes 930. The essentials: as §1
For assay [4], the system named is Staphylococcus aureus. As to the kind of experiment: In vitro antibacterial activity against gram-positive Staphylococcus aureus 1775. The essentials: as §1
Assay [5] has as its system Escherichia coli. As to the kind of experiment: In vitro antibacterial activity against gram negative Escherichia coli KNK 437. The procedure, abridged: as §1
Another assay relates to Enterococcus faecium. As to the kind of experiment: In vitro antibacterial activity against gram-positive Enterococcus faecium ATCC 8043. Particulars: Enterococcus faecium, ATCC 8043; read-out: MIC. The procedure, abridged:
as §1

Another assay deals with Burkholderia cepacia. Nature of the assay: In vitro antibacterial activity against gram negative Pseudomonas cepacia 2961. To be noted: Burkholderia cepacia; read-out: MIC. The essentials: as §1
Assay [6] deals with Staphylococcus aureus. Nature of the assay: In vivo efficacy against Staphylococcus aureus NCTC 10649M in mouse. Particulars: Staphylococcus aureus; read-out: ED50. The essentials: (§2)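 Mouse protection model: mice infected intravenously with 100-fold LD50 of the organism. Compound given by subcutaneous injection or oral gavage at 1 and 5 h after infection, over a dose range. Deaths tracked for 7 days post-inoculation. ED50 is the dose giving 50% survival of treated mice over the trial.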

Assay [7] concerns Escherichia coli. Nature of the assay: In vivo efficacy against Escherichia coli JUHL in mouse protection test after subcutaneous administration. To be noted: Escherichia coli, sc; read-out: ED50. The essentials:
as §2

The test system of the next assay is Streptococcus pneumoniae. As to the kind of experiment: In vivo efficacy against Streptococcus pneumoniae ATCC 6303 in mouse protection test after s.c. administration. Particulars: Streptococcus pneumoniae, sc; read-out: ED50. The essentials:
as §2

Assay [8] concerns Pseudomonas aeruginosa. Nature of the assay: In vivo efficacy against Pseudomonas aeruginosa 5007 in mouse protection test after subcutaneous administration. To be noted: Pseudomonas aeruginosa, sc; read-out: ED50. The essentials:
as §2

The test system of assay [9] is Staphylococcus aureus. Nature of the assay: In vivo efficacy against Staphylococcus aureus NCTC 10649M in mouse protection test after p.o. administration. Particulars: Staphylococcus aureus, po; read-out: ED50. The essentials:
as §2

Assay [10] deals with Escherichia coli. Nature of the assay: In vivo efficacy against Escherichia coli JUHL in mouse protection test after p.o. administration. Particulars: Escherichia coli, po; read-out: ED50. The procedure, abridged:
as §2

[11] abbreviates: Staphylococcus aureus, NCTC 10649, read-out: MIC.
Where [12] appears, read: Pseudomonas aeruginosa, DPHP 5263, read-out: MIC.
Where [13] appears, read: Streptococcus pyogenes, read-out: MIC.
Where [14] appears, read: Staphylococcus aureus, read-out: MIC.
Setting [15] is: Escherichia coli, read-out: MIC.

The MIC is the smallest concentration in the dilution series that meets the test's criterion for growth inhibition. By ED50 is commonly meant the midpoint of the dose-response relation.

Values after ≈ are worked out from the molar mass of the structure shown. Bounds are passed on as bounds.

`Cc1c(N2C[C@@H]3CCCC[C@]3(N)C2)c(F)cn2c(=O)c(C(=O)O)cc(C3CC3)c12`: the MIC with Staphylococcus aureus [1] (setting [11]) was 0.05 µg/mL (≈ 0.125 µM); in the assay with Pseudomonas aeruginosa [2] (setting [12]), 25 µg/mL (≈ 62.6 µM); in the assay with Pseudomonas aeruginosa [3], 1.56 µg/mL (≈ 3.91 µM); in the assay with Streptococcus pyogenes (setting [13]), 0.2 µg/mL (≈ 0.501 µM); in the assay on Staphylococcus aureus [4] (setting [14]) it was 1.56 µg/mL (≈ 3.91 µM); in the assay on Escherichia coli [5] (setting [15]), 0.78 µg/mL (≈ 1.95 µM). In addition, the MIC is 0.2 µg/mL (≈ 0.501 µM) in the assay with Enterococcus faecium and 1.56 µg/mL (≈ 3.91 µM) with Burkholderia cepacia.

As to `Cc1c(N2CCCO2)c(F)cn2c(=O)c(C(=O)O)cc(C3CC3)c12`, the ED50 with Staphylococcus aureus [6] was greater than 12 mg/kg; in the assay with Escherichia coli [7] it was greater than 5 mg/kg. For the same molecule, the MIC is 0.78 µg/mL (≈ 2.35 µM) in the assay on Staphylococcus aureus [1] (setting [11]); greater than 100 µg/mL in the assay on Pseudomonas aeruginosa [2] (setting [12]); 6.2 µg/mL (≈ 18.7 µM) in the assay on Pseudomonas aeruginosa [3]; 6.2 µg/mL (≈ 18.7 µM) with Streptococcus pyogenes (setting [13]); greater than 100 µg/mL in the assay with Staphylococcus aureus [4] (setting [14]); 6.2 µg/mL (≈ 18.7 µM) in the assay with Escherichia coli [5] (setting [15]). For the same molecule, the values for the MIC in the assay with Enterococcus faecium and in the assay with Burkholderia cepacia were 3.1 µg/mL (≈ 9.33 µM) and 6.2 µg/mL (≈ 18.7 µM), respectively.

For the molecule `Cc1c(N2CCC(CNCCF)C2)c(F)cn2c(=O)c(C(=O)O)cc(C3CC3)c12` (centres undefined), the MIC in the assay with Staphylococcus aureus [1] (setting [11]) was found to be 0.002 µg/mL (≈ 0.00493 µM); in the assay on Pseudomonas aeruginosa [2] (setting [12]) it was 12.5 µg/mL (≈ 30.8 µM); with Pseudomonas aeruginosa [3], 0.78 µg/mL (≈ 1.92 µM); with Streptococcus pyogenes (setting [13]), 0.002 µg/mL (≈ 0.00493 µM); in the assay on Staphylococcus aureus [4] (setting [14]), 0.1 µg/mL (≈ 0.247 µM); in the assay on Escherichia coli [5] (setting [15]), 0.2 µg/mL (≈ 0.493 µM). Besides, the MIC in the assay on Enterococcus faecium turned out to be 0.02 µg/mL (≈ 0.0493 µM); in the assay on Burkholderia cepacia it was 3.1 µg/mL (≈ 7.65 µM).

`CN[C@H]1CN(c2c(F)cn3c(=O)c(C(=O)O)cc(C4CC4)c3c2C)C[C@@H]1C`: the minimum inhibitory concentration (MIC) was found to be 0.05 µg/mL (≈ 0.134 µM) in the assay with Staphylococcus aureus [1] (setting [11]); 12.5 µg/mL (≈ 33.5 µM) in the assay on Pseudomonas aeruginosa [2] (setting [12]); 3.1 µg/mL (≈ 8.3 µM) in the assay on Pseudomonas aeruginosa [3]; 0.1 µg/mL (≈ 0.268 µM) in the assay on Streptococcus pyogenes (setting [13]); 0.78 µg/mL (≈ 2.09 µM) with Staphylococcus aureus [4] (setting [14]); 0.2 µg/mL (≈ 0.536 µM) in the assay with Escherichia coli [5] (setting [15]). Further, the values for the minimal inhibitory concentration (MIC) with Enterococcus faecium and in the assay with Burkholderia cepacia were 0.2 µg/mL (≈ 0.536 µM) and 0.78 µg/mL (≈ 2.09 µM), respectively.

`Cc1c(N2CCCN2C)c(F)cn2c(=O)c(C(=O)O)cc(C3CC3)c12`: the minimum inhibitory concentration (MIC) with Staphylococcus aureus [1] (setting [11]) was 0.02 µg/mL (≈ 0.0579 µM); in the assay with Pseudomonas aeruginosa [2] (setting [12]) it was greater than 100 µg/mL; with Pseudomonas aeruginosa [3], 3.1 µg/mL (≈ 8.98 µM); in the assay on Streptococcus pyogenes (setting [13]) it was 0.39 µg/mL (≈ 1.13 µM); in the assay with Staphylococcus aureus [4] (setting [14]) it was 3.1 µg/mL (≈ 8.98 µM); in the assay on Escherichia coli [5] (setting [15]), 3.1 µg/mL (≈ 8.98 µM). Also, the values for the minimal inhibitory concentration (MIC) in the assay with Enterococcus faecium and with Burkholderia cepacia were 0.39 µg/mL (≈ 1.13 µM) and 1.56 µg/mL (≈ 4.52 µM), respectively.

For the molecule `Cc1c(N2CCC[C@@H](NC3CC3)C2)c(F)cn2c(=O)c(C(=O)O)cc(C3CC3)c12`, the 50% effective dose (ED50) with Staphylococcus aureus [6] was 1.8 mg/kg; in the assay on Streptococcus pneumoniae, greater than 16 mg/kg; in the assay with Pseudomonas aeruginosa [8], greater than 32 mg/kg. In addition, the MIC in the assay with Staphylococcus aureus [1] (setting [11]) stood at 0.01 µg/mL (≈ 0.025 µM); in the assay with Pseudomonas aeruginosa [2] (setting [12]) it was 25 µg/mL (≈ 62.6 µM); with Pseudomonas aeruginosa [3] it was 0.78 µg/mL (≈ 1.95 µM); with Streptococcus pyogenes (setting [13]), 0.02 µg/mL (≈ 0.0501 µM); in the assay with Staphylococcus aureus [4] (setting [14]), 3.1 µg/mL (≈ 7.76 µM); with Escherichia coli [5] (setting [15]), 0.1 µg/mL (≈ 0.25 µM). Also, the MIC worked out at 0.05 µg/mL (≈ 0.125 µM) with Enterococcus faecium and 6.2 µg/mL (≈ 15.5 µM) with Burkholderia cepacia.

In the case of `Cc1c(N2C[C@H](C)[C@@H](N)C2)c(F)cn2c(=O)c(C(=O)O)cc(C3CC3)c12`, the MIC turned out to be 0.05 µg/mL (≈ 0.139 µM) with Staphylococcus aureus [1] (setting [11]); 3.1 µg/mL (≈ 8.63 µM) with Pseudomonas aeruginosa [2] (setting [12]); 0.39 µg/mL (≈ 1.09 µM) in the assay with Pseudomonas aeruginosa [3]; 0.1 µg/mL (≈ 0.278 µM) in the assay with Streptococcus pyogenes (setting [13]); 0.78 µg/mL (≈ 2.17 µM) in the assay on Staphylococcus aureus [4] (setting [14]); 0.1 µg/mL (≈ 0.278 µM) in the assay on Escherichia coli [5] (setting [15]). The figures for the minimal inhibitory concentration (MIC) in the assay with Enterococcus faecium and in the assay on Burkholderia cepacia were 0.2 µg/mL (≈ 0.556 µM) and 0.78 µg/mL (≈ 2.17 µM), respectively.

For `CN[C@@H]1CN(c2c(F)cn3c(=O)c(C(=O)O)cc(C4CC4)c3c2C)C[C@H]1C` (stereo in doubt), the MIC in the assay on Staphylococcus aureus [1] (setting [11]) came out at 0.01 µg/mL (≈ 0.0268 µM); against Pseudomonas aeruginosa [2] it was 3.1 µg/mL (≈ 8.3 µM); with Pseudomonas aeruginosa [3], 0.2 µg/mL (≈ 0.536 µM); in the assay with Streptococcus pyogenes it was 0.02 µg/mL (≈ 0.0536 µM); against Staphylococcus aureus [4], 0.39 µg/mL (≈ 1.04 µM); with Escherichia coli [5] it was 0.05 µg/mL (≈ 0.134 µM). Moreover, the MIC with Enterococcus faecium turned out to be 0.1 µg/mL (≈ 0.268 µM); in the assay with Burkholderia cepacia it was 0.78 µg/mL (≈ 2.09 µM).

For `Cc1c(N2C[C@@H](N)[C@@H](C3CC3)C2)c(F)cn2c(=O)c(C(=O)O)cc(C3CC3)c12` (stereo in doubt; 3s), the ED50 with Staphylococcus aureus [6] came out at 1.5 mg/kg; in the assay on Escherichia coli [7], 3.7 mg/kg; with Staphylococcus aureus [9], 3.4 mg/kg; with Escherichia coli [10] it was 6.6 mg/kg. In addition, the minimal inhibitory concentration (MIC) was determined as 0.02 µg/mL (≈ 0.0519 µM) in the assay with Staphylococcus aureus [1]; 12.5 µg/mL (≈ 32.4 µM) in the assay on Pseudomonas aeruginosa [2] (setting [12]); 0.39 µg/mL (≈ 1.01 µM) in the assay on Pseudomonas aeruginosa [3]; 0.1 µg/mL (≈ 0.259 µM) in the assay with Streptococcus pyogenes; 0.39 µg/mL (≈ 1.01 µM) in the assay with Staphylococcus aureus [4] (setting [14]); 0.2 µg/mL (≈ 0.519 µM) with Escherichia coli [5] (setting [15]). The MIC was 0.1 µg/mL (≈ 0.259 µM) with Enterococcus faecium and 0.78 µg/mL (≈ 2.02 µM) with Burkholderia cepacia.

Consider `Cc1c(N2C[C@@H](N)[C@H](C3CC3)C2)c(F)cn2c(=O)c(C(=O)O)cc(C3CC3)c12` (stereo in doubt; 3t), for which the MIC against Staphylococcus aureus [1] is 0.01 µg/mL (≈ 0.0259 µM); in the assay with Pseudomonas aeruginosa [2] (setting [12]), 6.2 µg/mL (≈ 16.1 µM); in the assay with Pseudomonas aeruginosa [3], 0.78 µg/mL (≈ 2.02 µM); with Streptococcus pyogenes (setting [13]), 0.05 µg/mL (≈ 0.13 µM); with Staphylococcus aureus [4] (setting [14]), 0.78 µg/mL (≈ 2.02 µM); in the assay on Escherichia coli [5] (setting [15]) it was 0.1 µg/mL (≈ 0.259 µM). Besides, the MIC in the assay with Enterococcus faecium is 0.1 µg/mL (≈ 0.259 µM); with Burkholderia cepacia, 0.78 µg/mL (≈ 2.02 µM).

These data come from ChEMBL document CHEMBL1132437, “Synthesis and antimicrobial activity of 4H-4-oxoquinolizine derivatives: consequences of structural modification at the C-8 position” (1999).
